Reference: ChEMBL document CHEMBL1153864, “Phase transfer catalyzed synthesis of bis-quinolines: antileishmanial activity in experimental visceral leishmaniasis and in vitro antibacterial evaluation” (Eur J Med Chem, 2009)
In brackets after ≈: the same amount, converted by molar mass. Activity calls are given as the source filed them. No cut-off for these calls is given here.

How the values were obtained:
Proteus mirabilis [1] = assay: Antibacterial activity against Proteus mirabilis 7 after 24 hrs by agar dilution method; assay type: functional; details: Proteus mirabilis, 7, 24 h
Procedure, shortened: (§1)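 Agar dilution MIC. Compound dissolved in sterile 0.2% DMSO, diluted in distilled water and mixed into molten nutrient agar (pH 7.2–7.4) at 5, 10, 25, 50; plate with 0.2% DMSO as control. Gram-positives grown 18 h in nutrient broth, Gram-negatives in peptone water. Stationary-phase suspension set to 0.5 McFarland, diluted 1:100, spot-inoculated at about 10^5 CFU per loopful. Plates held 24 h at 37 °C (up to 72 h if needed). MIC is the lowest level with no growth.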

Vibrio cholerae [2] = assay: Antibacterial activity against Vibrio cholerae 582 at 50 ug/ml after 24 hrs by agar dilution method; assay type: functional; details: Vibrio cholerae, 582, 24 h
[3] = Down regulation of TNFalpha release Leishmania donovani MHOM/IN/1983/AG83 infected bacterial liposaccharide-stimulated golden Syrian hamster peritoneal macrophages; assay type: functional, cell-based; details: Mesocricetus auratus; Macrophage
Escherichia coli [4] = assay: Antibacterial activity against Escherichia coli ATCC 25938 at 5 ug/ml after 24 hrs by agar dilution method; assay type: functional, organism-based; procedure, shortened: as §1
Vibrio cholerae [5] = assay: Antibacterial activity against Vibrio cholerae 582 after 24 hrs by agar dilution method; assay type: functional; details: Vibrio cholerae, 582, 24 h
Shigella dysenteriae [6] = assay: Antibacterial activity against Shigella dysenteriae 7 NCTC 519/66 at 50 ug/ml after 24 hrs by agar dilution method; assay type: functional; details: 7 NCTC 519/66, 24 h
[7] = Down regulation of IL6 release Leishmania donovani MHOM/IN/1983/AG83 infected interferon gamma-stimulated golden Syrian hamster peritoneal macrophages; assay type: functional, cell-based; details: Mesocricetus auratus; Macrophage
Proteus mirabilis [8] = assay: Antibacterial activity against Proteus mirabilis 175 after 24 hrs by agar dilution method; assay type: functional; details: Proteus mirabilis, 175, 24 h; procedure, shortened: as §1
Staphylococcus aureus [9] = assay: Antibacterial activity against Staphylococcus aureus ML145 at 25 ug/ml after 24 hrs by agar dilution method; assay type: functional; details: ML145, 24 h; procedure, shortened: as §1
Mus musculus [10] = assay: Toxicity in BALB/c mouse assessed as effect on blood urea levels at 12.5 mg/kg, ip administered two times per week for 4 weeks; assay type: organism-based; design: dose 12.5 mg/kg, route intraperitoneal; details: in vivo, 672 h
Procedure, shortened: (§2)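 Normal BALB/c mice were dosed ip twice per week for 4 weeks. Blood was collected one month after treatment, and serum SGPT and SGOT (IU/l) and blood urea (mg/dl) were measured with commercial kits and compared with untreated normal mice.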

Leishmania donovani [11] = assay: Antileishmanial activity against Leishmania donovani MHOM/IN/1983/AG83 promastigotes infected BALB/c mouse assessed as spleen weight at 5.5 mg/kg, ip administered two times per week for 4 weeks; assay type: functional; details: route intraperitoneal
Procedure, shortened: (§3)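 BALB/c mice (4-6 weeks) were infected iv with 2 × 10^7 freshly transformed promastigotes. One month later, groups were dosed ip in 0.2% Tween 80 in PBS (0.02 M), twice weekly for one month (8 doses); controls got vehicle only. Mice were killed one month post-treatment and spleen and liver were weighed. Parasite load came from Giemsa impression smears as organ weight (mg) × amastigotes per cell nucleus × 2 × 10^5. Values are mean ± S.E. of 5 mice; unpaired t-test.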

Staphylococcus aureus [12] = assay: Antibacterial activity against Staphylococcus aureus ML6 ug/ml after 24 hrs by agar dilution method; assay type: functional; details: ML6, 24 h; procedure, shortened: as §1
Escherichia coli [13] = assay: Antibacterial activity against Escherichia coli K-12 Row after 24 hrs by agar dilution method; assay type: functional; procedure, shortened: as §1
Shigella dysenteriae [14] = assay: Antibacterial activity against Shigella dysenteriae 7 NCTC 519/66 after 24 hrs by agar dilution method; assay type: functional; details: 7 NCTC 519/66, 24 h
Vibrio cholerae [15] = assay: Antibacterial activity against Vibrio cholerae 569B after 24 hrs by agar dilution method; assay type: functional
Shigella dysenteriae [16] = assay: Antibacterial activity against Shigella dysenteriae 6 NCTC 100/54 at 5 ug/ml after 24 hrs by agar dilution method; assay type: functional, organism-based
Leishmania donovani [17] = assay: Antileishmanial activity against Leishmania donovani MHOM/IN/1983/AG83 amastigotes by Giemsa staining; assay type: functional, organism-based
Procedure, shortened: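 Peritoneal macrophages from thioglycolate-elicited exudate (~2×10^6/ml), adhered overnight on coverslips in RPMI-1640 + 10% FBS at 37 °C, 5% CO2. Infected 6 h with stationary-phase AG83 promastigotes (2×10^7/ml), washed, then exposed 24 h to 0.5, 1, 3, 5, 10 compound. Methanol-fixed, Giemsa-stained; amastigotes per 200 macrophages counted against untreated controls.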

Proteus mirabilis [18] = assay: Antibacterial activity against Proteus mirabilis 175 at 10 ug/ml after 24 hrs by agar dilution method; assay type: functional, organism-based; procedure, shortened: as §1
Macrophage = assay: Induction of nitric oxide production in Leishmania donovani MHOM/IN/1983/AG83 infected golden Syrian hamster peritoneal macrophages; assay type: functional, cell-based; details: Mesocricetus auratus
Staphylococcus aureus [19] = assay: Antibacterial activity against Staphylococcus aureus ML6 at 5 ug/ml after 24 hrs by agar dilution method; assay type: functional, organism-based; procedure, shortened: as §1
Proteus mirabilis [20] = assay: Antibacterial activity against Proteus mirabilis 7 at 10 ug/ml after 24 hrs by agar dilution method; assay type: functional, organism-based; procedure, shortened: as §1
Proteus mirabilis [21] = assay: Antibacterial activity against Proteus mirabilis 175 at 5 ug/ml after 24 hrs by agar dilution method; assay type: functional, organism-based; procedure, shortened: as §1
Mus musculus [22] = assay: Toxicity in BALB/c mouse assessed as effect on serum glutamate pyruvate transaminase levels at 12.5 mg/kg, ip administered two times per week for 4 weeks; assay type: organism-based; design: dose 12.5 mg/kg, route intraperitoneal; details: in vivo, 672 h; procedure, shortened: as §2
Shigella dysenteriae [23] = assay: Antibacterial activity against Shigella dysenteriae 6 NCTC 100/54 at 50 ug/ml after 24 hrs by agar dilution method; assay type: functional; details: 6 NCTC 100/54, 24 h
Leishmania donovani [24] = assay: Antileishmanial activity against Leishmania donovani MHOM/IN/1983/AG83 promastigotes assessed as induction of kinetoplast enlargement at 11.5 ug/ml after 2 hrs by transmission electron microscopy; assay type: functional, organism-based
Leishmania donovani [25] = assay: Antileishmanial activity against Leishmania donovani MHOM/IN/1983/AG83 promastigotes infected BALB/c mouse assessed as liver weight at 12.5 mg/kg, ip administered two times per week for 4 weeks; assay type: functional; details: route intraperitoneal; procedure, shortened: as §3
Shigella dysenteriae [26] = assay: Antibacterial activity against Shigella dysenteriae 6 NCTC 100/54 at 25 ug/ml after 24 hrs by agar dilution method; assay type: functional, organism-based
Leishmania donovani [27] = assay: Antileishmanial activity against Leishmania donovani MHOM/IN/1983/AG83 promastigotes infected BALB/c mouse assessed as reduction in spleen parasite burden at 12.5 mg/kg, ip administered two times per week for 4 weeks relative to control; assay type: functional; design: scale not given: the % may be the effect or the level left; details: route intraperitoneal; procedure, shortened: as §3
Vibrio cholerae [28] = assay: Antibacterial activity against Vibrio cholerae 582 at 25 ug/ml after 24 hrs by agar dilution method; assay type: functional; details: Vibrio cholerae, 582, 24 h

**Q.** With `Clc1ccc(OCOc2ccc(Cl)c3cccnc23)c2ncccc12` as the compound, how does the MIC (Proteus mirabilis [1]) read?
**A.** 50 µg/mL (≈ 135 µM)

**Q.** What about the inhibition at 50 µg/mL (Vibrio cholerae [2]) of the same compound?
**A.** 100%

**Q.** And the Activity [3]?
**A.** Active

**Q.** And the Activity (Escherichia coli [4])?
**A.** inactive

**Q.** What about the MIC (Vibrio cholerae [5]) of the same compound?
**A.** 5 µg/mL (≈ 13.5 µM)

**Q.** What about the inhibition at 50 µg/mL (Shigella dysenteriae [6]) of the same compound?
**A.** 100%

**Q.** And the Activity [7]?
**A.** Active

**Q.** What about the MIC (Proteus mirabilis [8]) of the same compound?
**A.** 50 µg/mL (≈ 135 µM)

**Q.** What about the inhibition at 25 µg/mL (Staphylococcus aureus [9]) of the same compound?
**A.** 100%

**Q.** What about the Activity (Mus musculus [10]) of the same compound?
**A.** Non-toxic

**Q.** What about the Activity (Leishmania donovani [11]) of the same compound?
**A.** 175 mg

**Q.** What about the MIC (Staphylococcus aureus [12]) of the same compound?
**A.** 10 µg/mL (≈ 26.9 µM)

**Q.** What about the MIC (Escherichia coli [13]) of the same compound?
**A.** 50 µg/mL (≈ 135 µM)

**Q.** And the MIC (Shigella dysenteriae [14])?
**A.** 10 µg/mL (≈ 26.9 µM)

**Q.** What about the MIC (Vibrio cholerae [15]) of the same compound?
**A.** 25 µg/mL (≈ 67.3 µM)

**Q.** And the Activity (Shigella dysenteriae [16])?
**A.** inactive

**Q.** What about the IC50 (Leishmania donovani [17]) of the same compound?
**A.** 2.1 µg/mL (≈ 5.66 µM)

**Q.** What about the Activity (Proteus mirabilis [18]) of the same compound?
**A.** inactive

**Q.** What about the Activity (Macrophage) of the same compound?
**A.** Active

**Q.** What about the Activity (Staphylococcus aureus [19]) of the same compound?
**A.** inactive

**Q.** And the Activity (Proteus mirabilis [20])?
**A.** inactive

**Q.** And the Activity (Proteus mirabilis [21])?
**A.** inactive

**Q.** And the Activity (Mus musculus [22])?
**A.** Non-toxic

**Q.** And the inhibition at 50 µg/mL (Shigella dysenteriae [23])?
**A.** 100%

**Q.** And the Activity (Leishmania donovani [24])?
**A.** Active

**Q.** What about the Activity (Leishmania donovani [25]) of the same compound?
**A.** 900 mg

**Q.** What about the Activity (Shigella dysenteriae [26]) of the same compound?
**A.** inactive

**Q.** And the Activity (Leishmania donovani [27])?
**A.** 95%

**Q.** And the inhibition at 25 µg/mL (Vibrio cholerae [28])?
**A.** 100%
